Data from PMC5837702 (Toxicological Sciences, 2017).
Where “and” joins values, the source holds several entries; their conditions need not be identical. Identical values can stand only once. Entries after “also recorded” stand apart in the source; their conditions may differ.

Legend:
[1] = tested on: Salmonella Typhimurium TA98; test: Bacterial reverse mutation test; format: cell-based; conditions: for Induction of revertant colonies compared with vehicle control: absence of metabolic activation; for Induction of revertants: presence of S9
[2] = tested on: Balb/c 3T3 clone A31-1-1 cells; test: BALB/c 3T3 cell transformation assay; format: cell-based; conditions: for Induction of foci / cell transformation: concentrations of up to 50 µM
[3] = tested on: mouse fibroblast C3H/M2 cells; conditions: ref Pfau etal., 1999, cited from earlier work; for Malignant transformation: in the presence of rat-liver S9; for Cell transformation: without metabolic activation
[4] = tested on: complex human gut microbiota; test: MelQx transformation by complex human colon microbiota; format: in vitro ADME; conditions: absence of glycerol, 100 μM MelQx, 37 °C, 72 h
Outline: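 Faecal microbiota from a healthy person were immobilised in gellan-xanthan gel beads under strict anaerobiosis and inoculated (30% v/v) into a proximal-colon reactor (37 °C, pH 5.7). It was linked to a distal-colon reactor (37 °C, pH 6.8). PC and DC effluents seeded triplicate mYCFA batch fermentations. Supernatants were alkalinised with Na2CO3, extracted thrice with ethyl acetate, concentrated and analysed by LC-ESI-MS2.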

L. rossiae DSM 15184 = test: Microbial MelQx transformation in mYCFA with glycerol; format: in vitro ADME, Lactobacillus rossiae; conditions: 100 µM MelQx, anaerobic, 37 °C, 3 days
[5] = tested on: human colon epithelial cells (HCEC); test: Cytotoxicity, CellTiter-Glo luminescent cell viability assay; format: cell-based; conditions: for LOAEL / NOAEL / BMD5 / BMD10 / BMDU5 / BMDL10 / BMDL5 / BMDU10 / IC50: 24 h; for BMD5: 5% benchmark dose; for BMD10: 10% benchmark dose; for BMDU5: highest benchmark dose upper bound, Hill models; for BMDU5 / BMDL5: 5% response; for BMDL10: lower bound; for BMDL10 / BMDU10: 10% response; for BMDL5: lowest benchmark dose lower bound, exponential models; for BMDU10: upper bound; for IC10 (95% CI): mean of 3 experiments; for IC50: Homo sapiens, read-out: IC50 (95% CI)
L. reuteri ATCC 55730 = test: Microbial MelQx transformation in mYCFA with glycerol; format: in vitro ADME, Lactobacillus reuteri; conditions: 100 µM MelQx, anaerobic, 37 °C, 3 days
bacteria [6] = conditions: cited from earlier work; for Mutagenic activity: 1 µg/plate, similar experimental conditions, ref Vanhaecke etal., 2008b
[7] = Stability of MelQx-M1 under Ames assay conditions; format: in vitro ADME; conditions: 10% rat liver S9, 1 µM, 30 min, 37 °C
[8] = tested on: human colon epithelial cells from a different origin; conditions: in presence of sulfotransferases; ref Herbst etal. (2006); cited from earlier work
bacteria [9] = test: Ames test; format: cell-based; conditions: 1 µg/plate, expectation of the authors
BALB/c 3T3 cells = conditions: non-cytotoxic concentrations; ref Nicken etal., 2015; cited from earlier work
rat intestinal tissues = conditions: ref Nicken etal., 2015; cited from earlier work
[10] = −S9, dose 5 µg/plate, positive control
[11] = 0.1 µM, 72 h exposure, n = 9–10
[12] = 0.5 µM, 72 h exposure, n = 9–10
[13] = +S9, dose 0.08 µM (0.01 µg/plate)
[14] = +S9, dose 0.2 µM (0.23 µM in text; 0.03 µg/plate MelQx, 0.04 MelQx-M1)
[15] = +S9, dose 0.8 µM (0.11 µg/plate MelQx, 0.13 MelQx-M1)
[16] = +S9, dose 2.3 µM (0.32 µg/plate MelQx, 0.40 MelQx-M1)
[17] = +S9, dose 7.7 µM (1.1 µg/plate MelQx, 1.3 MelQx-M1)
[18] = −S9, dose 0.08 µM (0.01 µg/plate)
[19] = −S9, dose 0.2 µM (0.03 µg/plate MelQx, 0.04 MelQx-M1)
[20] = −S9, dose 0.8 µM (0.11 µg/plate MelQx, 0.13 MelQx-M1)
[21] = −S9, dose 2.3 µM (0.32 µg/plate MelQx, 0.40 MelQx-M1)
[22] = −S9, dose 7.7 µM (1.1 µg/plate MelQx, 1.3 MelQx-M1)

SMILES: O=[N+]([O-])c1ccc2c(c1)Cc1ccccc1-2 [2-nitrofluorene, 2-Nitrofluorene]
- Mutagenic activity [1, 10]: 616 ± 18 revertants/plate

SMILES: Cc1ccc2cc3c(ccc4ccccc43)c3c2c1CC3 [3-methylcholanthrene]
- Number of foci per plate ([2]; 15 µM, positive control): Medium (control), 0.1% DMSO, 15 µM 3-methylcholanthrene (MCA, positive control) induced 0.2 ± 0.4, 0 ± 0, and 14.1 ± 4.5 foci per plate, respectively. NT, not tested in this study. Data are displayed as mean ± SD (n = 9–10).

SMILES: Nc1ccc([N+](=O)[O-])cc1N [4-NPD, 4-nitro-o-phenylenediamine]
- Mutagenic activity [1, 10]: 695 ± 5 revertants/plate

SMILES: Cn1c(N)nc2c3cccnc3ccc21 [IQ, 2-amino-3-methylimidazo[4,5-f]quinoline]
- Malignant transformation [3]: all induced malignant transformation
- Cell transformation [3]: none of the HCAs induced cell transformation

SMILES: Cc1cnc2ccc3c(nc(N)n3C)c2n1 [MelQx, 2-Amino-3,8-dimethylimidazo[4,5-f]quinoxaline]
- Transformation of MelQx to MelQx-M1 [4]: no transformation
- Transformation efficiency on the basis of peak area (LC-ESI-MS2) (L. rossiae DSM 15184): 72% ± 1.5%
- LOAEL [5]: 50 µM
- NOAEL [5]: 10 µM
- BMD5 [5]: 26.5 µM
- BMD10 [5]: 55.2 µM
- BMDU5 [5]: 55.8 µM
- BMDL10 [5]: 8.8 µM
- BMDL5 [5]: 4.1 µM
- BMDU10 [5]: 87.6 µM
- Concentrations that reduced cell viability ([5]; 24 h exposure): ≥ 50 µM
- IC10 (95% CI) ([5]; 24 h exposure): 52 (31–87) µM
- IC50 [5]: 272 µM
- Malignant transformation [3]: all induced malignant transformation
- Cell transformation [3]: none of the HCAs induced cell transformation
- Number of foci per plate [2, 11]: 0.1 ± 0.3
- Number of foci per plate [2, 12]: 0.5 ± 0.7
- Number of foci per plate ([2]; 5 µM, 72 h exposure, n = 9–10): 0.1 ± 0.3
- Number of foci per plate ([2]; 10 µM, 72 h exposure, n = 9–10): 0.6 ± 0.7
- Number of foci per plate ([2]; 50 µM, 72 h exposure, n = 9–10): 0.6 ± 1.2
- Induction of foci / cell transformation [2]: neither MelQx nor MelQx-M1 induced a significant amount of foci; also recorded: no detectable cell transformation
- Transformation efficiency on the basis of peak area (LC-ESI-MS2) (L. reuteri ATCC 55730): 87% ± 0.9%
- Mutagenicity relative to PhIP (bacteria [6]; Ames test, ref Pfau etal., 1999): about 10 times
- Mutagenic activity [1, 13]: 352 ± 4 revertants/plate
- Mutagenic activity [1, 14]: 980 ± 20 revertants/plate
- Mutagenic activity [1, 15]: 1264 ± 38 revertants/plate
- Mutagenic activity [1, 16]: 1449 ± 132 revertants/plate
- Mutagenic activity [1, 17]: >1500 revertants/plate
- Mutagenic activity ([1]; +S9, dose 23–769 µM (3.2–107 µg/plate)): >1500 revertants/plate
- Induction of revertant colonies compared with vehicle control [1]: did not induce a significantly higher number of revertant colonies
- Induction of revertants [1]: induced a significant and concentration-dependent increase of the number of revertants
- Mutagenic activity [1, 18]: 23 ± 1 revertants/plate
- Mutagenic activity [1, 19]: 21 ± 2 revertants/plate
- Mutagenic activity [1, 20]: 20 ± 1 revertants/plate
- Mutagenic activity [1, 21]: 21 ± 1 revertants/plate
- Mutagenic activity [1, 22]: 20 ± 1 revertants/plate
- Mutagenic activity ([1]; −S9, dose 23–769 µM (3.2–107 µg/plate)): 21–22 revertants/plate

SMILES: Cc1cnc2ccc3c(c2n1)N1CCC(O)N=C1N3C (stereo not drawn) [MelQx-M1, 9-hydroxyl-2,7-dimethyl-7,9,10,11-tetrahydropyrimido[2′,1′:2,3]imidazo[4,5-f]quinoxaline]
- LOAEL [5]: 350 µM
- NOAEL [5]: 200 µM
- BMD5 [5]: 262.2 µM
- BMD10 [5]: 334.6 µM
- BMDU5 [5]: 334 µM and 333.7 µM
- BMDL10 [5]: 272.8 µM
- BMDL5 [5]: 204 µM and 204.1 µM
- BMDU10 [5]: 366.1 µM
- IC10 (95% CI) ([5]; 24 h exposure): 316 (285–351) µM
- IC50 [5]: 617 µM
- Number of foci per plate [2, 11]: 1.1 ± 1.2
- Number of foci per plate [2, 12]: 0.1 ± 0.3
- Number of foci per plate ([2]; 1 µM, 72 h exposure, n = 9–10): 0.5 ± 0.7
- Number of foci per plate ([2]; 2 µM, 72 h exposure, n = 9–10): 0.1 ± 0.3
- Number of foci per plate ([2]; 3 µM, 72 h exposure, n = 9–10): 0.1 ± 0.3
- Number of foci per plate ([2]; 4 µM, 72 h exposure, n = 9–10): 0.2 ± 0.4
- Number of foci per plate ([2]; 5 µM, 72 h exposure, n = 9–10): 0 ± 0
- Number of foci per plate ([2]; 6 µM, 72 h exposure, n = 9–10): 0.6 ± 0.8
- Number of foci per plate ([2]; 7 µM, 72 h exposure, n = 9–10): 0.7 ± 1.5
- Number of foci per plate ([2]; 10 µM, 72 h exposure, n = 9–10): 1.4 ± 2.2
- Number of foci per plate ([2]; 50 µM, 72 h exposure, n = 9–10): 0 ± 0
- Induction of foci / cell transformation [2]: neither MelQx nor MelQx-M1 induced a significant amount of foci; also recorded: no detectable cell transformation
- Stability in the presence of S9 [7]: generation of small amounts of MelQx as a decomposition product
- Mutagenic activity [1, 13]: 44 ± 1 revertants/plate
- Mutagenic activity [1, 14]: 66 ± 5 revertants/plate
- Mutagenic activity [1, 15]: 182 ± 13 revertants/plate
- Mutagenic activity [1, 16]: 358 ± 4 revertants/plate
- Mutagenic activity [1, 17]: 770 ± 7 revertants/plate
- Mutagenic activity ([1]; +S9, dose 23 µM (4.0 µg/plate)): 1000 ± 20 revertants/plate
- Mutagenic activity ([1]; +S9, dose 77–769 µM (14–135 µg/plate)): >1500 revertants/plate
- Induction of revertant colonies compared with vehicle control [1]: did not induce a significantly higher number of revertant colonies
- Mutagenic activity relative to MelQx in terms of revertants/plate ([1]; after microbial transformation of MelQx to MelQx-M1): 3%–26%
- Induction of revertants [1]: induced a significant and concentration-dependent increase of the number of revertants
- Mutagenic activity [1, 18]: 21 ± 1 revertants/plate
- Mutagenic activity [1, 19]: 21 ± 1 revertants/plate
- Mutagenic activity [1, 20]: 21 ± 1 revertants/plate
- Mutagenic activity [1, 21]: 22 ± 2 revertants/plate
- Mutagenic activity [1, 22]: 31 ± 2 revertants/plate
- Mutagenic activity ([1]; −S9, dose 23 µM (4.0 µg/plate)): 32 ± 3 revertants/plate
- Mutagenic activity ([1]; −S9, dose 77–769 µM (14–135 µg/plate)): 41–54 revertants/plate

SMILES: Cn1c(NO)nc2ncc(-c3ccccc3)cc21 [N-OH-PhIP, 2-hydroxyamino-1-methyl-6-phenylimidazo[4,5-b]pyridine]
- Malignant transformation [8]: induced malignant transformation

SMILES: Cn1c(N)nc2ncc(-c3ccccc3)cc21 [PhIP, 2-amino-1-methyl-6-phenylimidazo[4,5-b]pyridine]
- Malignant transformation [3]: all induced malignant transformation
- Cell transformation [3]: none of the HCAs induced cell transformation
- Mutagenic activity (bacteria [6]): 1700 revertants/µg

SMILES: C[n+]1c2n(c3ncc(-c4ccccc4)cc31)CCC(O)N2.[Cl-] (stereo not drawn) [PhIP-M1, 7-hydroxy-5-methyl-3-phenyl-6,7,8,9-tetrahydropyrido[3’,2’:4,5]imidazo[1,2-a]pyrimidin-5-ium chloride]
- Expected mutagenic activity (bacteria [9]): 50 revertants/µg
- Malignant transformation of BALB/c 3T3 cells (BALB/c 3T3 cells): did not induce malignant transformation; also recorded: does not induce cell transformation
- Cytotoxicity (rat intestinal tissues): not being cytotoxic
- Mutagenic activity (bacteria [6]): 46 ± 2 revertants/µg
